Results published in ChEMBL document CHEMBL4004793, “Spoxazomicin D and Oxachelin C, Potent Neuroprotective Carboxamides from the Appalachian Coal Fire-Associated Isolate Streptomyces sp. RM-14-6” (J Nat Prod, 2017).
pEC50, pIC50: −log10 of the molar value. ≈ marks a conversion by molar mass, not a printed value. Calls of active or inactive are those of the source. The calls are words filed in the database; no cut-off is given here.

Tests used:
[1] = tested on: Micrococcus luteus; assay: Antibacterial activity against Micrococcus luteus NRRL B-287 up to 60 uM after 16 to 48 hrs; assay type: functional
Outline: (§1)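 MIC determined after 16−48 h incubation, in triplicate, following earlier published protocols; kanamycin and ampicillin as positive controls for bacteria, amphotericin B for S. cerevisiae. S. aureus, S. enterica and S. cerevisiae strains from ATCC.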

[2] = tested on: Salmonella enterica; assay: Antibacterial activity against Salmonella enterica ATCC 10708 up to 60 uM after 16 to 48 hrs; assay type: functional; outline: as §1
[3] = tested on: A549; assay: Cytotoxicity against human A549 cells assessed as decrease in cell viability up to 20 uM after 48 hrs by resazurin assay; assay type: functional, cell-based
Outline: (§2)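 A549 non-small-cell lung cells from ATCC, run in triplicate following earlier published protocols; actinomycin D as positive control.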

[4] = tested on: Staphylococcus aureus; assay: Antibacterial activity against Staphylococcus aureus ATCC 6538 up to 60 uM after 16 to 48 hrs; assay type: functional; outline: as §1
[5] = tested on: Escherichia coli; assay: Antibacterial activity against Escherichia coli NRRL B-3708 up to 60 uM after 16 to 48 hrs; assay type: functional; outline: as §1
[6] = tested on: Saccharomyces cerevisiae; assay: Antifungal activity against Saccharomyces cerevisiae ATCC 204508 up to 60 uM after 16 to 48 hrs; assay type: functional; outline: as §1
[7] = tested on: Hippocampal neurone; assay: Neuroprotective activity against EtOH-induced damage in Sprague-Dawley rat hippocampal neuron after 48 hrs by propidium iodide uptake assay; assay type: functional, cell-based
Outline: (§3)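 Organotypic hippocampal slices from 8-day-old Sprague−Dawley rats in medium with 3.74 μM propidium iodide, with or without 100 mM EtOH plus test agent at varied concentrations, 48 h. Slices then imaged for propidium iodide uptake intensity as a marker of cell damage; post hoc statistical comparison vs control and vs EtOH.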

[8] = tested on: Hippocampal neurone; assay: Neuroprotective activity against EtOH-induced damage in Sprague-Dawley rat hippocampal neuron at 0.01 to 0.10 uM after 48 hrs by propidium iodide uptake assay; assay type: functional, cell-based; outline: as §3
[9] = tested on: Hippocampal neurone; assay: Neuroprotective activity against EtOH-induced damage in Sprague-Dawley rat hippocampal neuron at 0.01 uM after 48 hrs by propidium iodide uptake assay; assay type: functional, cell-based; outline: as §3
[10] = tested on: Salmonella enterica; assay: Antibacterial activity against Salmonella enterica ATCC 10708 after 16 to 48 hrs; assay type: functional; outline: as §1
[11] = tested on: A549; assay: Cytotoxicity against human A549 cells assessed as decrease in cell viability after 48 hrs by resazurin assay; assay type: functional, cell-based; outline: as §2
[12] = tested on: Saccharomyces cerevisiae; assay: Antifungal activity against Saccharomyces cerevisiae ATCC 204508 after 16 to 48 hrs; assay type: functional; outline: as §1
[13] = tested on: Staphylococcus aureus; assay: Antibacterial activity against Staphylococcus aureus ATCC 6538 after 16 to 48 hrs; assay type: functional; outline: as §1
[14] = tested on: HEK293; assay: Modulation of unfolded protein response in HEK293 cells after 48 hrs by ASGR-Cluc secretion assay; conditions: Homo sapiens
[15] = tested on: Micrococcus luteus; assay: Antibacterial activity against Micrococcus luteus NRRL B-287 after 16 to 48 hrs; assay type: functional; outline: as §1

| SMILES | Activity [1] | Activity [2] | Activity [3] | Activity [4] | Activity [5] | Activity [6] | further results |
| --- | --- | --- | --- | --- | --- | --- | --- |
| COC(=O)C1COC(c2ccccc2O)=N1 (configuration not stated) | inactive | inactive | inactive | inactive | inactive | inactive | – |
| NC(=O)Cc1ccccc1 | inactive | inactive | inactive | inactive | inactive | inactive | – |
| CC(=O)NCCc1ccc(O)cc1 | inactive | inactive | inactive | inactive | inactive | inactive | – |
| O=CN(O)CCC[C@@H](NC(=O)[C@H](CO)NC(=O)[C@H](CO)NC(=O)c1ccccc1O)C(=O)NCCC(=O)N[C@@H]1CCCN(O)C1=O | inactive | inactive | inactive | inactive | inactive | inactive | Activity [7]: inactive |
| CC1=CC(=O)C[C@]2(C)CC[C@@H](C(C)(C)O)C[C@@H]12 | inactive | inactive | – | inactive | inactive | inactive | – |
| N[C@@H](COC(=O)c1ccccc1O)C(=O)N[C@@H](CO)C(=O)N[C@H](CCCN(O)C=O)C(=O)NCCC(=O)N[C@@H]1CCCN(O)C1=O | inactive | inactive | inactive | inactive | inactive | inactive | Activity [8]: Active |
| NC(=O)c1ccccc1O | inactive | inactive | inactive | inactive | inactive | inactive | – |
| CNc1ccc(C(N)=O)cc1 | inactive | inactive | inactive | inactive | inactive | inactive | – |
| CC(C)C[C@@H]1NC(=O)[C@H]2C[C@@H](O)CN2C1=O | inactive | inactive | inactive | inactive | inactive | inactive | – |
| O=CN(O)CCC[C@@H](NC(=O)[C@H](CO)NC(=O)[C@@H]1COC(c2ccccc2O)=N1)C(=O)NCCC(=O)N[C@@H]1CCCN(O)C1=O | inactive | inactive | inactive | inactive | inactive | inactive | Activity [7]: inactive |
| C[C@H](CO)NC(=O)c1ccccc1O | inactive | inactive | inactive | inactive | inactive | inactive | – |
| C[C@@H](CO)NC(=O)c1ccccc1O | inactive | inactive | inactive | inactive | inactive | inactive | – |
| NC(=O)[C@@H]1COC(c2ccccc2O)=N1 | inactive | inactive | inactive | inactive | inactive | inactive | Activity [9]: Active |
| O=C(NC(CO)CO)c1ccccc1O | inactive | inactive | inactive | inactive | inactive | inactive | – |
| OC[C@@H]1COC(c2ccccc2O)=N1 | inactive | inactive | inactive | inactive | inactive | inactive | Activity [7]: inactive |
| CO[C@H]1CC[C@H](O[C@@H]2C[C@@H]([C@@H](C)/C=C(\C)C(=O)[C@H](C)C[C@H](C)C(=O)[O-])O[C@@]3(CC[C@@](C)([C@H]4CC[C@@H](C)[C@@]5(O[C@@H]([C@H]6O[C@@](O)(CO)[C@H](C)C[C@@H]6C)C[C@@H]5C)O4)O3)[C@@H]2C)O[C@@H]1C.[Na+] | – | – | – | – | – | – | MIC [10]: 0.1 to 3 µM; pIC50 ([11]; a549): 5.72; MIC ([12]; Saccharomyces cerevisiae, ATCC 204508, read-out: MIC): 0.1 to 3 µM; MIC [13]: 0.1 to 3 µM; pEC50 [14]: 6.96; MIC [15]: 0.1 to 3 µM |
| NC(=O)c1ccc[nH]1 | inactive | inactive | inactive | inactive | inactive | inactive | – |
| CO[C@H]1CC[C@H](O[C@@H]2C[C@@H]([C@@H](C)/C=C(\C)C(=O)[C@H](C)C[C@H](C)C(=O)O)O[C@@]3(CC[C@@](C)([C@H]4CC[C@@H](C)[C@@]5(O[C@@H]([C@H]6O[C@@](O)(CO)[C@H](C)C[C@@H]6C)C[C@@H]5C)O4)O3)[C@@H]2C)O[C@@H]1C | – | – | – | – | – | – | MIC ([10]; Salmonella enterica, ATCC 10708, read-out: MIC): 0.1 to 3 µM (≈ 0.0851 to 2.55 µg/mL); pIC50 ([11]; Homo sapiens, A549, 48 h): 5.92; MIC [12]: 0.1 to 3 µM; MIC ([13]; Staphylococcus aureus, ATCC 6538, read-out: MIC): 0.1 to 3 µM (≈ 0.0851 to 2.55 µg/mL); pEC50 [14]: 7.42; MIC ([15]; Micrococcus luteus, NRRL B-287, read-out: MIC): 0.1 to 3 µM (≈ 0.0851 to 2.55 µg/mL) |
